Experimental data collected from several papers.
Protocols differ between the studies behind these lines.
Target: Serine/threonine-protein kinase 17A (STK17A, Homo sapiens, UniProt Q9UEE5)
Residues used in one study (Q9UEE5 1-414): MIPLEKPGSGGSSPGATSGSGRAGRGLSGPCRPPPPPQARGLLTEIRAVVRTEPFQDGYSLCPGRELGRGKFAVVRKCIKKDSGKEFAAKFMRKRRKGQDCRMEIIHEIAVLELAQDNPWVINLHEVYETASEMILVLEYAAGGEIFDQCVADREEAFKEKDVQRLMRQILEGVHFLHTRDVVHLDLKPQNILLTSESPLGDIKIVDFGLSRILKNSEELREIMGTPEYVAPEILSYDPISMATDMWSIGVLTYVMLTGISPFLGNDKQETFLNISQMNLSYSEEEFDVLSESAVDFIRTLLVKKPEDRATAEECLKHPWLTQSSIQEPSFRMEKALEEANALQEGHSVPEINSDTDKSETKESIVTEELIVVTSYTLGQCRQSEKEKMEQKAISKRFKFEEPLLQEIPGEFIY

For `CC(C)S(=O)(=O)c1ccc2nccc(Nc3ccc4sc(C5CCCC5)nc4c3)c2c1`, the activity vs control was 108% (enzyme activity, inhibitor; 1 µM).
`COc1ccc2oc(-c3ccc4nc(N)oc4c3)c/c(=N\c3ccccc3NC(=O)CCN)c2c1` has a remaining binding of 89% (binding; 1 µM).
For `Cc1ccc(NC(=O)c2ccnc(C(F)(F)F)c2)cc1-c1cc(OCCO)nc(N2CCOCC2)c1`, the remaining binding was 91% (binding; 1 µM).
`CCCCC(=O)Nc1ccc(-c2ccc3ncn(CCC)c(=O)c3c2)cn1` gave a remaining binding of 100% (binding, competition with immobilised ligand; 0.5 µM).
The inhibition of `CC#CC(=O)N1CCC[C@H]1c1nc(-c2ccc(C(=O)Nc3ccccn3)cc2)c2c(N)nccn12` is reported as 0% (enzyme activity, inhibitor; 1 µM).
`COc1ccc2[nH]c3c4[nH]c5ccc(OC)cc5c4c4c(c3c2c1)C(=O)NC4=O` gave a remaining binding of 0.4% (binding; 1 µM).
For `C=CC(=O)N1CCC[C@@H](n2nc(-c3ccc(Oc4ccccc4)cc3)c3c(N)ncnc32)C1`, the inhibition was 8% (enzyme activity, inhibitor; 1 µM).
`Cc1cc(O)c(-c2ccc([C@@H](C)CN(C)C)cc2)c2c1[nH]c(=O)c1sccc12` has an inhibition of 3.3% (cell-free assay, inhibitor; 0.1 µM).
